Activity calls are given as the source filed them. No cut-off for these calls is given here.
Key:
MCF7 = assay: Cytotoxic activity against human MCF7 cells assessed as cell growth inhibition after 48 hrs by MTT assay; assay type: functional, cell-based; settings: MCF7, 48 h
Outline: (§1)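 Log-phase cells (1.25-2.5×10^4/100 µl; RPMI 1640, HepG2 in high-glucose DMEM, 10% FBS) given compound in DMSO (final <0.1%), 0-50 µM, 48 h, 37 °C, 5% CO2. MTT 4 h, DMSO solubilization, OD 540 nm minus background; viability relative to untreated; IC50 by graphical extrapolation, ≥3 experiments in duplicate.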

HT-29 [1] = assay: Cytotoxic activity against human HT-29 cells assessed as cell growth inhibition after 48 hrs by MTT assay; assay type: functional, cell-based; settings: HT-29, 48 h; outline: as §1
Jurkat = assay: Cytotoxic activity against human Jurkat cells assessed as cell growth inhibition after 48 hrs by MTT assay; assay type: functional, cell-based; outline: as §1
HepG2 = assay: Cytotoxic activity against human HepG2 cells assessed as cell growth inhibition after 48 hrs by MTT assay; assay type: functional, cell-based; settings: HepG2, 48 h; outline: as §1
U-937 = assay: Cytotoxic activity against human U937 cells assessed as cell growth inhibition after 48 hrs by MTT assay; assay type: functional, cell-based; settings: U-937, 48 h; outline: as §1
PBMC = assay: Cytotoxic activity against human PBMC cells assessed as cell growth inhibition after 48 hrs by MTT assay; assay type: cell-based; outline: as §1
HT-29 [2] = assay: Induction of apoptosis in human HT-29 cells assessed as early apoptotic cells using annexin V-FITC/propidium iodide staining at IC50 after 12 hrs by flow cytometry (reference value: 0.1%); assay type: functional
HT-29 [3] = assay: Induction of apoptosis in human HT-29 cells assessed as loss of mitochondrial membrane potential using JC-1 dye at IC50 after 48 hrs by flow cytometry (reference value: 1.75%); assay type: functional
HT-29 [4] = assay: Induction of apoptosis in human HT-29 cells assessed as apoptotic bodies using Hoechst 33258 dye at IC50 after 48 hrs by confocal microscopic analysis; assay type: functional, cell-based
Outline: (§2)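 HT-29 (2.5×10^5 cells/ml) treated 48 h at 37 °C, 5% CO2, washed, fixed in 4% paraformaldehyde (4 °C, 30 min), stained with Hoechst 33258 (5 µg/ml final, 37 °C, 30 min, dark), mounted in 50% glycerol on poly-L-lysine slides; confocal imaging at 100×.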

HT-29 [5] = assay: Induction of apoptosis in human HT-29 cells assessed as ROS generation measured up to 15 mins by FACS analysis; assay type: functional, cell-based
Outline: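 HT-29 (2.5×10^5/ml) exposed 0-2 h, washed, loaded with CM-H2DCFDA (5 μM in PBS) 30 min at 37 °C in the dark. DCF read by flow cytometry (ex 488/em 530 nm) on FSC/SSC-gated viable cells; mean fluorescence intensity, three independent experiments.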

HT-29 [6] = assay: Induction of apoptosis in human HT-29 cells assessed as early apoptotic cells using annexin V-FITC/propidium iodide staining at IC50 after 48 hrs by flow cytometry (reference value: 0.1%); assay type: functional
HT-29 [7] = assay: Induction of apoptosis in human HT-29 cells assessed as increase in caspase-9 activity at IC50 after 48 hrs by colorimetric assay; assay type: functional, cell-based
HT-29 [8] = assay: Induction of apoptosis in human HT-29 cells assessed as late apoptotic cells using annexin V-FITC/propidium iodide staining at IC50 after 12 hrs by flow cytometry (reference value: 0.0%); assay type: functional
HT-29 [9] = assay: Induction of apoptosis in human HT-29 cells assessed as membrane blebbing using Hoechst 33258 dye at IC50 after 48 hrs by confocal microscopic analysis; assay type: functional, cell-based; outline: as §2
HT-29 [10] = assay: Induction of apoptosis in human HT-29 cells assessed as fragmentation using Hoechst 33258 dye at IC50 after 48 hrs by confocal microscopic analysis; assay type: functional, cell-based; outline: as §2
HT-29 [11] = assay: Induction of apoptosis in human HT-29 cells assessed as reduction in Bcl2/Bax ratio at IC50 after 12 to 48 hrs by Western blotting; assay type: functional, cell-based
Calf thymus DNA [12] = assay: Binding affinity to calf thymus DNA assessed as conformational change at 50 uM after 2 hrs by circular dichroism analysis; assay type: nucleic-acid assay; settings: Bos taurus
Outline: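 CT-DNA (500 μg/mL) incubated alone or with 50 μM compound for 2 h at 37 °C in 50 mM Tris-HCl/NaCl buffer; CD spectra recorded for conformation, with the positive band at 275 nm and the negative band at 245 nm (B-form) monitored.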

HT-29 [13] = assay: Cytotoxicity against human HT-29 cells assessed as cell viability after 48 hrs by MTT assay in presence of NAC; assay type: functional, cell-based; settings: HT-29, 48 h
Outline: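 HT-29 cells pre-incubated with 2.5 mM N-acetyl cysteine for 3 h, then exposed to compound and assayed for viability by MTT.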

HT-29 [14] = assay: Induction of apoptosis in human HT-29 cells assessed as loss of mitochondrial membrane potential using JC-1 dye at IC50 after 24 hrs by flow cytometry (reference value: 1.75%); assay type: functional
Calf thymus DNA [15] = assay: Binding affinity to calf thymus DNA up to 2 hrs by absorption spectroscopy analysis; assay type: nucleic-acid assay; settings: Bos taurus
Outline: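 Compound stock in 60% ethanol/50 mM Tris-HCl/NaCl (pH 7.5), diluted in buffer, actual concentration set by molar extinction coefficient. CT-DNA held at 50 μg/ml (legend: 100 μg/mL) with varied compound, 37 °C, 2 h; UV-vis scanned 200-400 nm. θ from 260 nm absorbance; Kb as the reciprocal of ligand concentration at half-saturation of the isotherm.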

HT-29 [16] = assay: Induction of apoptosis in human HT-29 cells assessed as late apoptotic cells using annexin V-FITC/propidium iodide staining at IC50 after 24 hrs by flow cytometry (reference value: 0.0%); assay type: functional
HT-29 [17] = assay: Induction of apoptosis in human HT-29 cells assessed as late apoptotic cells using annexin V-FITC/propidium iodide staining at IC50 by flow cytometry; assay type: functional, cell-based; settings: TDE = time-dependent effect
HT-29 [18] = assay: Induction of apoptosis in human HT-29 cells assessed as late apoptotic cells using annexin V-FITC/propidium iodide staining at IC50 after 48 hrs by flow cytometry (reference value: 0.0%); assay type: functional
HT-29 [19] = assay: Induction of apoptosis in human HT-29 cells assessed as increase in caspase-8 activity at IC50 after 48 hrs by colorimetric assay; assay type: functional, cell-based
HT-29 [20] = assay: Induction of apoptosis in human HT-29 cells assessed as cleavage of PARP at IC50 after 24 to 48 hrs by Western blotting; assay type: functional, cell-based
HT-29 [21] = assay: Induction of apoptosis in human HT-29 cells assessed as early apoptotic cells using annexin V-FITC/propidium iodide staining at IC50 after 24 hrs by flow cytometry (reference value: 0.1%); assay type: functional
HT-29 [22] = assay: Induction of apoptosis in human HT-29 cells assessed as loss of mitochondrial membrane potential using JC-1 dye at IC50 after 12 hrs by flow cytometry (reference value: 1.75%); assay type: functional
HT-29 [23] = assay: Induction of apoptosis in human HT-29 cells assessed as chromatin condensation using Hoechst 33258 dye at IC50 after 48 hrs by confocal microscopic analysis; assay type: functional, cell-based; outline: as §2
HT-29 [24] = assay: Induction of apoptosis in human HT-29 cells assessed as increase in caspase-3 activity at IC50 after 48 hrs by colorimetric assay; assay type: functional, cell-based
HT-29 [25] = assay: Induction of apoptosis in human HT-29 cells assessed as early apoptotic cells using annexin V-FITC/propidium iodide staining at IC50 by flow cytometry; assay type: functional, cell-based; settings: TDE = time-dependent effect

Q: For `C=C(C)[C@@H]1CC[C@]2(C(=O)O)CC[C@]3(C)[C@H](CC[C@@H]4[C@@]5(C)CC[C@H](OC(=O)Cn6cc(-c7ccc8[nH]ccc8c7)nn6)C(C)(C)[C@@H]5CC[C@]43C)[C@@H]12`, which IC50 (MCF7) is on record?
A: > 50 µM

Q: What about the IC50 (HT-29 [1]) of the same compound?
A: > 50 µM

Q: And the IC50 (Jurkat)?
A: > 50 µM

Q: What about the IC50 (HepG2) of the same compound?
A: > 50 µM

Q: And the IC50 (U-937)?
A: > 50 µM

Q: How did the IC50 (MCF7) turn out when `C=C(C)[C@@H]1CC[C@]2(C(=O)O)CC[C@]3(C)[C@H](CC[C@@H]4[C@@]5(C)CC[C@H](OC(=O)Cn6cc(CO[C@@H]7[C@H]8OC(C)(C)O[C@H]8O[C@@H]7[C@H]7COC(C)(C)O7)nn6)C(C)(C)[C@@H]5CC[C@]43C)[C@@H]12` was run?
A: > 50 µM

Q: What about the IC50 (HT-29 [1]) of the same compound?
A: > 50 µM

Q: And the IC50 (Jurkat)?
A: > 50 µM

Q: And the IC50 (HepG2)?
A: > 50 µM

Q: And the IC50 (U-937)?
A: > 50 µM

Q: How did the IC50 (MCF7) turn out when `C=C(C)[C@@H]1CC[C@]2(C(=O)O)CC[C@]3(C)[C@H](CC[C@@H]4[C@@]5(C)CC[C@H](OC(=O)Cn6cc(-c7cnc(OC)nc7OC)nn6)C(C)(C)[C@@H]5CC[C@]43C)[C@@H]12` was run?
A: 44.7 µM

Q: What about the IC50 (HT-29 [1]) of the same compound?
A: 39.8 µM

Q: And the IC50 (Jurkat)?
A: > 50 µM

Q: And the IC50 (PBMC)?
A: > 50 µM

Q: And the IC50 (HepG2)?
A: > 50 µM

Q: What about the IC50 (U-937) of the same compound?
A: 41.9 µM

Q: For `C=C(C)[C@@H]1CC[C@]2(C(=O)O)CC[C@]3(C)[C@H](CC[C@@H]4[C@@]5(C)CC[C@H](OC(=O)Cn6cc(CCCC)nn6)C(C)(C)[C@@H]5CC[C@]43C)[C@@H]12`, which IC50 (MCF7) is on record?
A: > 50 µM

Q: And the IC50 (HT-29 [1])?
A: > 50 µM

Q: What about the IC50 (Jurkat) of the same compound?
A: > 50 µM

Q: And the IC50 (HepG2)?
A: 49.8 µM

Q: And the IC50 (U-937)?
A: > 50 µM

Q: What does the source list for `C=C(C)[C@@H]1CC[C@]2(C(=O)O)CC[C@]3(C)[C@H](CC[C@@H]4[C@@]5(C)CC[C@H](OC(=O)Cn6cc(-c7ccc(C(=O)OC)cc7)nn6)C(C)(C)[C@@H]5CC[C@]43C)[C@@H]12`?
A: IC50 (MCF7): > 50 µM; IC50 (HT-29 [1]): > 50 µM; IC50 (Jurkat): > 50 µM; IC50 (HepG2): > 50 µM; IC50 (U-937): > 50 µM

Q: Which Activity (HT-29 [2]) does the source give for `C=C(C)[C@@H]1CC[C@]2(C(=O)O)CC[C@]3(C)[C@H](CC[C@@H]4[C@@]5(C)CC[C@H](OC(=O)Cn6cc(CO)nn6)C(C)(C)[C@@H]5CC[C@]43C)[C@@H]12` here?
A: 14.1%

Q: What about the Activity (HT-29 [3]) of the same compound?
A: 51.4%

Q: What about the Activity (HT-29 [4]) of the same compound?
A: Active

Q: And the Activity (HT-29 [5])?
A: Active

Q: What about the Activity (HT-29 [6]) of the same compound?
A: 25.2%

Q: And the Activity (HT-29 [7])?
A: Active

Q: What about the IC50 (MCF7) of the same compound?
A: > 50 µM

Q: And the Activity (HT-29 [8])?
A: 2%

Q: What about the Activity (HT-29 [9]) of the same compound?
A: Active

Q: And the Activity (HT-29 [10])?
A: Active

Q: And the IC50 (HT-29 [1])?
A: 14.9 µM

Q: What about the IC50 (Jurkat) of the same compound?
A: 41.4 µM

Q: And the Activity (HT-29 [11])?
A: Active

Q: And the Activity (Calf thymus DNA [12])?
A: inactive

Q: And the IC50 (HT-29 [13])?
A: 30.4 µM

Q: And the Activity (HT-29 [14])?
A: 30.5%

Q: What about the IC50 (PBMC) of the same compound?
A: > 50 µM

Q: And the K (Calf thymus DNA [15])?
A: 8.38 ×10⁴ /M

Q: What about the Activity (HT-29 [16]) of the same compound?
A: 3.2%

Q: What about the IC50 (HepG2) of the same compound?
A: > 50 µM

Q: And the Activity (HT-29 [17])?
A: tde

Q: And the Activity (HT-29 [18])?
A: 4.6%

Q: What about the Activity (HT-29 [19]) of the same compound?
A: inactive

Q: And the Activity (HT-29 [20])?
A: Active

Q: What about the Activity (HT-29 [21]) of the same compound?
A: 17.1%

Q: And the Activity (HT-29 [22])?
A: 16.5%

Q: What about the Activity (HT-29 [23]) of the same compound?
A: Active

Q: What about the Activity (HT-29 [24]) of the same compound?
A: Active

Q: What about the IC50 (U-937) of the same compound?
A: > 50 µM

Q: What about the Activity (HT-29 [25]) of the same compound?
A: tde

From ChEMBL document CHEMBL3611973, “Synthesis and biological evaluation of a novel betulinic acid derivative as an inducer of apoptosis in human colon carcinoma cells (HT-29)” (Eur J Med Chem, 2015)
